Only a selection was taken, and hits are over-represented in it overall.
Dyrk1A ADPGlo: Dyrk1A (rat) kinase inhibition | Q63470 | ADP-Glo luminescence, NFATc1 peptide | inhibition, % at 12.5 µM | 0.43% of 310,000 active | AID 504441; in the data active = inhibition above about 50%;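 note: plate controls were vehicle with enzyme for no effect and no enzyme for full effect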
STK33 inh: blocks human STK33 kinase activity; Q9BYT3; purified STK33, MBP phosphorylation, ADP-Glo luminescence; 0.073% of 320,000 active; inhibition, % at 10 µM;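 active = inhibition at or above 25%, using the most active replicate where run in duplicate; inactive = inhibition below 25%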
GSK3A inh: blocks human GSK-3 alpha kinase; P49840; ADP-Glo luminescence, 60 min; inhibition, % at 10 µM; 0.1% of 320,000 active; AID 2650;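 active = more than half of replicates show inhibition above 20%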;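 note: GST-tagged GSK-3 alpha with peptide substrate and 25 µM ATP; 0% = DMSO neutral wells and 100% = GW8510 positive control wells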
Target sequence (P49840 whole entry, looked up): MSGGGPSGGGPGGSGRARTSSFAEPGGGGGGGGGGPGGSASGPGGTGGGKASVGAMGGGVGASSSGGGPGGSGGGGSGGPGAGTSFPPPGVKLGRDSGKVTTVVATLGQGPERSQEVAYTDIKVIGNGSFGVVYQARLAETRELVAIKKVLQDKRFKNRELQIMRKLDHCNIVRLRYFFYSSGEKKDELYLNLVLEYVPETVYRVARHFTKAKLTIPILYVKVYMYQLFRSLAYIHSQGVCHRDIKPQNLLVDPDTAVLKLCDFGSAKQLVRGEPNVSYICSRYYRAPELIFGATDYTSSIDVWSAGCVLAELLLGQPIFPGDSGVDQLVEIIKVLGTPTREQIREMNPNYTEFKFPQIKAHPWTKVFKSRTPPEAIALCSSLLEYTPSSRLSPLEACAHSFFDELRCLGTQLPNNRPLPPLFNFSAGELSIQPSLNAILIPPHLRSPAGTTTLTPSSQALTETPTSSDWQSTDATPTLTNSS
GSK3B inh: inhibitors of human GSK3beta kinase | P49841 | GST-GSK3beta kinase, ADP-Glo luminescence, 60 min; stronger effect = lower value | activity score (negative = inhibition), % at 10 µM | 0.038% of 300,000 active;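 active = more than half of replicate wells score below -50%, meaning over 50% inhibition versus plate controls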;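 note: 0% = median DMSO wells and -100% = median GW8510 positive control wells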
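Test system – GST-tagged human GSK3beta kinase, cell-free · Incubation – 60 min enzyme reaction, room temperature · Signal – ADP-Glo luminescence · Also added – peptide substrate and ATP at 25 µM · Controls – DMSO neutral wells and GW8510 at 20 µM as positive · Buffer or medium – Tris/MgCl2 kinase buffer · Measure – Luminescence-derived activity versus plate DMSO and GW8510 wells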
* = called active by the depositor; / = no result given.

SMILES	Dyrk1A ADPGlo	STK33 inh	GSK3A inh	GSK3B inh
Cc1ccc(NC(=O)CSCC(=O)Nc2ccccc2C(=O)NC2CC2)cc1	-5	/	/	/
CC(=O)N(C)c1ccc(N=Cc2c(O)ccc3ccccc23)cc1	-4	62*	1	-2
CCN1CCN(c2c(C=O)c(Cl)nc3ccc(OC)cc23)CC1	15	3	82*	-55*
Cc1cccc(-c2nc3ccccc3c3nncn23)c1	58*	53*	5	0
Cc1ccc(NC2CCCN(C(=O)c3cccc(-c4ncc[nH]4)c3)C2)cc1C (configuration not stated)	/	-1	-1	16
Cc1ccccc1CSc1nnc(-c2ccncc2)o1	29	-1	53*	-55*
O=C(/C=C/c1ccc(O)cc1)c1ccc(O)cc1O	21	6	-1	2
CCc1ccccc1NS(=O)(=O)c1ccc2[nH]cc(C(=O)NC3CCCC3)c(=O)c2c1	1	/	/	1
CC1Cc2ccccc2N1c1ncnc(N)c1[N+](=O)[O-] (configuration not stated)	28	3	12	-15
COc1ccc(CNc2nc3ccccc3s2)cc1OC	6	89*	2	4
CN(C)CCCNc1ccc(-c2nn(C)c(=O)c3ccccc23)cc1[N+](=O)[O-]	2	1	4	1
Oc1ccc(/C=N/NC(=S)N/N=C/c2ccc(O)cc2)cc1	9	30*	25	-8
N#C/C(=C\c1ccc(O)c(O)c1)C(=O)c1ccc(O)c(O)c1	48	28*	9	/
O=C(OC[C@H]1O[C@@H](OC(=O)c2cc(O)c(O)c(OC(=O)c3cc(O)c(O)c(O)c3)c2)[C@H](OC(=O)c2cc(O)c(O)c(OC(=O)c3cc(O)c(O)c(O)c3)c2)[C@@H](OC(=O)c2cc(O)c(O)c(OC(=O)c3cc(O)c(O)c(O)c3)c2)[C@@H]1OC(=O)c1cc(O)c(O)c(OC(=O)c2cc(O)c(O)c(O)c2)c1)c1cc(O)c(O)c(OC(=O)c2cc(O)c(O)c(O)c2)c1	/	28*	91*	/
CSc1nc(SCC(=O)NCC2CCCO2)c2c3c(sc2n1)CN(C)CC3 (configuration not stated)	/	2	57*	-29
Cc1nc(NC(=O)c2ccccc2)sc1-c1csc(NCc2ccccc2)n1	5	-2	3	-4
COc1ccccc1C(=O)Nc1nc(-c2ccc3c(c2)OCCO3)cs1	24	-1	-1	0
CNc1nc(N)c([N+](=O)[O-])c(NCC2CCCO2)n1 (configuration not stated)	/	4	47	-27
COc1ccc(C(=O)O/N=C(\N)c2ccccc2)cc1	/	26*	32	1
C(=N\NCc1ccccc1)/c1ccc2nccnc2c1	/	1	-3	-1
COC(=O)Nc1nnc(Cc2ccccc2)s1	4	26*	0	-23
COc1ccc2c(c1)CC/C(=C\C=C\c1ccccc1OC)C2=O	-1	1	-5	-3
O=C(COC(=O)c1cc(S(=O)(=O)N2CCOCC2)ccc1F)Nc1ccc(Cl)cn1	/	1	51*	/
O=S1(=O)c2cccc3cccc(c23)N1Cc1nnc(-c2ccccc2Br)o1	12	0	1	-2
CCCN1CCN(C(=O)C2CCN(S(=O)(=O)c3ccc4c(c3)NC(=O)C(C)S4)CC2)CC1 (configuration not stated)	/	-3	-1	-8
SMILES	Dyrk1A ADPGlo	STK33 inh	GSK3A inh	GSK3B inh
COc1ccc(CN(C(=O)CN2C(=O)c3ccccc3S2(=O)=O)C(C(=O)NCC2CCCO2)c2ccco2)cc1 (configuration not stated)	-5	0	-1	1
O=C(O)CCC1c2cc3c4cc2OC2Oc5cc6c(cc51)C(CCC(=O)O)c1cc5c7cc1OC(O6)c1cc6cc(c1)Oc1cc(cc(C(=O)O)c1)Oc1cc8cc(c1)C(Oc1cc(c(cc1C5CCC(=O)O)C3CCC(=O)O)OC(O4)c1cc(cc(c1)Oc1cc(cc(C(=O)O)c1)O8)Oc1cc(cc(C(=O)O)c1)Oc1cc(cc2c1)Oc1cc(cc(C(=O)O)c1)O6)O7 (configuration not stated)	/	30*	-305	2
COc1cccc(C(=O)O/N=C(\N)c2ccccn2)c1	40	37*	46	/
COc1ccc(-c2cc(=O)c3c(O)cc(O)cc3o2)cc1	-1	0	0	/
CC(NC(=O)CNC(=O)c1ccco1)c1ccccc1 (configuration not stated)	-1	0	0	2
COc1ccccc1Nc1nc(NCCO)nc(N)c1[N+](=O)[O-]	/	2	60*	-27
Cc1nc2ccccc2n2c(-c3ccccc3)c3c(=O)n(C)c(=O)n(C)c3c12	-1	-2	59*	0
COc1ccc(CNC(=O)CSc2nc(SC)ns2)cc1	2	-2	-4	0
CC(CCC(C)C(C)(C)C)[C@@H]1CC[C@H]2C3C[C@H](OS(O)(=S)=S)[C@H]4C[C@H](OS(O)(=S)=S)[C@@H](OS(O)(=S)=S)C[C@]4(C)[C@H]3CC[C@]12C (some centres not stated) (tested in a mixture with another compound)	70*	1	3	/
CCOC(=O)c1cnc2ccc(Cl)cc2c1N1CCN(C)CC1	35	4	64*	-42
Oc1ccc(/C=N/Nc2ccnc3cc(Cl)ccc23)cc1O	8	67*	1	1
COc1ccc(NC(=O)COc2coc(CN3c4ccccc4CC3C)cc2=O)cc1 (configuration not stated)	-3	-1	-2	-2
O=C(Nc1ccccc1)Nc1ccncc1	12	1	-2	0
CC(=O)Oc1ccc2c3c(c(=O)oc2c1)CCCC3	-1	1	3	0
NC(=O)N/N=C/c1c(O)ccc2oc3c(c12)CCCC3	15	75*	85*	-6
CNC[C@@H]1Oc2ccc(NS(=O)(=O)c3ccc(OC)cc3)cc2CC(=O)N([C@H](C)CO)C[C@@H]1C	2	-1	-2	/
Clc1ccc(/C=N/Nc2ncnc3nc[nH]c23)cc1	14	6	61*	-36
CCN(CC)c1ccc(/C=C2/C(=O)c3ccc(C(=O)O)cc3C2=O)cc1	4	78*	23	/
O=C(NNS(=O)(=O)c1ccccc1)c1csc(-c2cccnc2)n1	34	3	1	-5
NC(=O)c1sc2nc(-c3ccco3)ccc2c1N	47	27*	13	-9
COc1ccc(/C=N/NC(=O)c2cc3cc(OC)c(OC)cc3[nH]2)cc1	3	2	3	-1
CCN(CC)S(=O)(=O)c1ccc(NC(=O)CCNC(=O)c2ccccc2)cc1	2	-1	0	-2
Nc1nc(-c2ccccc2)[nH]c(=O)c1N	75*	3	2	-1
COc1ccc(Nc2nc(N)c(C(=O)c3ccc(OC)cc3)s2)cc1	/	4	77*	-65*
O=C(Nn1cnc2ccccc2c1=O)c1ccc([N+](=O)[O-])cc1	-2	1	-1	-1
CC(C)(C)Sc1ccc(/C=N/O)cc1[N+](=O)[O-]	42	2	55*	-36
CCc1ccc(NC(=O)CCC(=O)c2ccccc2)cc1	-3	1	-3	2
Cc1cc(N)c2ccccc2n1	-2	0	-1	0
COc1ccc2c(c1)-c1c(ssc1=S)C(C)(C)N2	32	2	1	-60*

Screening data from PubChem.
